Bioassay records as filed in PubChem BioAssay.
An excerpt weighted towards active compounds, which were near 4.8% of everything screened.
PAFAH2 inh = PAFAH2 enzyme inhibitors, primary screen, biochemical, fluorescence polarization, human; Platelet-activating factor acetylhydrolase 2, cytoplasmic (Homo sapiens), Q99487; recombinant PAFAH2, FP-rhodamine activity probe; inhibition, % at 3.39 µM; 340,000 compounds, 0.99% hits;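 active means inhibition above the mean over all tested compounds plus 3 SD, cut at about 30% in these data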;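 further: inhibitors block probe labeling of enzyme so polarization drops; 0% = enzyme with DMSO and 100% = wells lacking PAFAH2 protein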
NR3A LBD binder = binders of NR3A ligand-binding domain, primary screen, biophysical, differential scanning fluorimetry, uHTS; 340,000 compounds, 2.5% hits; NR3A LBD differential scanning fluorimetry, Tm shift; 0% = protein alone, 100% = glycine-bound protein; Glutamate receptor ionotropic, NMDA 3A (GRIN3A) ligand-binding domain; Tm shift relative to glycine control, % at 25 µM;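 active means melting temperature shift of at least 10% of the positive control shift, at one fixed dose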
UCH37 inh = inhibitors of human UCH37 deubiquitinase, primary screen, biochemical, Ub-AMC cleavage, fluorescence. Ubiquitin carboxyl-terminal hydrolase isozyme L5 (Homo sapiens), Q9Y5K5. purified proteasome/UCH37. inhibition, % (test concentration not listed). 330,000 compounds, 0.33% hits. AID 588478, 2011;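 active means mean inhibition over replicate wells above about 20%, limit read from the data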;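 further: 0% = compound-free wells with enzyme and 100% = wells lacking proteasome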
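system = Proteasome-associated human UCH37 deubiquitinase | amount = 0.15 nM proteasome as dispensed | medium = pH 7.4 Tris-HCl (50 mM) with ovalbumin, ATP-MgCl2, DTT | incubation = 30 min preincubation with enzyme, 25 min cleavage at room temperature | detection = AMC fluorescence 355/460 nm | read-out basis = percent inhibition | controls = no-proteasome and no-compound wells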
pPAFAH inh = pPAFAH enzyme inhibitors, primary screen, biochemical, fluorescence polarization, human; recombinant pPAFAH, FP-rhodamine probe fluorescence polarization; inhibition, % at 3.39 µM; AID 463082, 2010; 330,000 compounds, 1.5% hits;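 active means inhibition above the mean inhibition across the screen plus 3 SD, cut at about 25% in these data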;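 further: inhibitors block binding of the rhodamine activity-based probe so polarization drops; 0% = enzyme with DMSO and 100% = wells lacking pPAFAH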
PAFAH1B2 inh = PAFAH1B2 enzyme inhibitors, primary screen, biochemical, fluorescence polarization, human. Platelet-activating factor acetylhydrolase IB subunit alpha2 (Homo sapiens), P68402. recombinant PAFAH1B2, FP-rhodamine activity probe. inhibition, % at 3.39 µM. 340,000 compounds, 1.2% hits;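 active means inhibition above the mean of all tested compounds plus 3 SD, cut at about 24% in these data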;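 further: 0% = enzyme with DMSO and 100% = wells lacking PAFAH1B2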
Target sequence (P68402 whole entry, looked up): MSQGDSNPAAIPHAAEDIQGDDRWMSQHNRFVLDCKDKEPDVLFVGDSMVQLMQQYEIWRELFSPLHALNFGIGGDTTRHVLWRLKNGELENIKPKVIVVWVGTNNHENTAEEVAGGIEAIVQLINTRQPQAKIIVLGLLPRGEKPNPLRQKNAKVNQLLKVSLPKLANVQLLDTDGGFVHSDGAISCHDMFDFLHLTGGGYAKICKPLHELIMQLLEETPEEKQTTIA
PAFAH1B3 inh = PAFAH1B3 enzyme inhibitors, primary screen, biochemical, fluorescence polarization, human | Platelet-activating factor acetylhydrolase IB subunit alpha1 (Homo sapiens), Q15102 | recombinant PAFAH1B3, FP-rhodamine probe | inhibition, % at 3.39 µM | 340,000 compounds, 0.28% hits | AID 492972, 2010;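 active means inhibition above the screen-wide average of all tested compounds plus 3 SD, cut at about 25% in these data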;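 further: 0% = enzyme with DMSO only and 100% = wells lacking PAFAH1B3 protein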
Target sequence (Q15102 whole entry, looked up): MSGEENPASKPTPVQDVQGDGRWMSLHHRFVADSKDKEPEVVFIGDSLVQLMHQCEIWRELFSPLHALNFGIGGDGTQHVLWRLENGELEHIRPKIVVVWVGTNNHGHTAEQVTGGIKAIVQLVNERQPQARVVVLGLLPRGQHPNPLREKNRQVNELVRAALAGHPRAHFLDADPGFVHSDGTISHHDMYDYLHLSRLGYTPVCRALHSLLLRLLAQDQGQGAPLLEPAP
Numbers without * were called inactive; x = no result given.

SMILES | PAFAH2 inh | NR3A LBD binder | UCH37 inh | pPAFAH inh | PAFAH1B2 inh | PAFAH1B3 inh
Nc1nn2c(-c3ccccc3)cc(=O)[nH]c2c1N=Nc1ccc(Br)cc1 | 19.0 | 24.8* | 7.7 | x | 12.6 | 6.5
N#CC(C#N)=NNc1ccc(S(=O)(=O)N2CCCCC2)cc1 | -8.6 | 12.0* | 8.2 | 17.4 | 19.7 | 14.6
Oc1ccccc1Cn1c(-c2ccccc2O)nc2ccccc21 | -3.6 | 0.4 | -75.9 | 3.5 | 8.6 | 13.4
CNC(=S)NN=Cc1cn(Cc2c(F)cccc2Cl)c2ccccc12 | x | x | 8.4 | x | x | x
Cc1cc(C(F)(F)F)nn1CC(=O)N(C)C1CCCCC1 | -2.3 | 0.9 | 32.0* | -0.3 | 4.6 | 4.1
CC(=NNc1nc(-c2ccccc2)cs1)c1cccs1 | x | x | 0.8 | x | x | x
O=C(NCCNCc1ccccn1)c1ccco1 | -1.1 | -1.3 | -1.5 | -0.1 | 2.4 | -0.1
COc1cccc(NC(=O)c2ccc(-c3ccc([N+](=O)[O-])cc3)o2)c1 | 2.8 | 16.9* | 9.8 | 6.2 | 7.9 | -3.3
Cn1c(CNC(=O)c2ccco2)nnc1SCC(=O)Nc1ccccc1Cl | 8.7 | 12.8* | 0.9 | 1.1 | 0.7 | 6.8
CC(Oc1ccc(Cl)cc1Cl)C(=O)Nc1ccc(S(=O)(=O)Nc2cnc3ccccc3n2)cc1 (centres undefined) | x | 17.5* | -9.9 | 9.7 | x | x
CCNC(=S)NNC(=O)c1cc(-c2ccc(OCC)cc2)nc2ccccc12 | -2.5 | 1.3 | -47.2 | 26.8* | 4.1 | 1.4
COc1ccc(C2=Nn3c(nnc3-c3ccco3)SC2)cc1 | 7.3 | -4.6 | 5.9 | 7.5 | 7.2 | 10.7
C/C(=N\N=C\c1ccccc1F)c1nnn(-c2nonc2N)c1C | -6.1 | 24.9* | x | 2.6 | 1.0 | 5.9
O=C(NN=Cc1ccc2c(c1)OCO2)c1cc(-c2ccccc2Cl)nc2ccccc12 | x | x | -17.5 | x | x | x
COc1cc(S(=O)(=O)Nc2ccncc2)ccc1F | 6.3 | -2.0 | 0.5 | 2.9 | 7.8 | -6.2
O=[N+]([O-])c1cc(-c2cnc3ccccc3n2)ccc1Oc1ccc(F)cc1 | -11.9 | -8.8 | 2.9 | 11.2 | 57.8* | 6.0
CCOc1ccccc1C=Nn1c(C2CCCCC2)n[nH]c1=S | x | x | 2.6 | x | x | x
COc1ccc(NC(=O)CN(C)CC(=O)NCC(=O)Nc2ccc(F)cc2)cc1 | -2.1 | 1.7 | 0.8 | 1.1 | -1.4 | -1.9
Oc1ccc(/C=N/Nc2ncc(Br)cn2)c(O)c1 | -1.4 | 31.1* | x | 0.7 | 1.6 | 4.7
Cn1c(NC(=O)/C=C/c2ccccc2)cc(=O)n(C)c1=O | 1.6 | -2.2 | 3.0 | 1.1 | -4.7 | 10.2
CC(=O)N1CCN(c2ccc(NCc3cccs3)cc2)CC1 | 0.8 | 0.0 | -0.4 | 14.7 | 4.1 | 4.1
Cc1cc(=O)[nH]c(NN=Cc2ccc(Cl)cc2Cl)n1 | x | x | -22.2 | x | x | x
FC(F)Oc1ccc(NC(=S)NCc2ccccc2)cc1Cl | -13.5 | -2.3 | 1.0 | 0.2 | 3.2 | 0.2
CC(C)NC(=O)c1sc2nc(-c3cccs3)cc(-c3cccs3)c2c1N | x | -5.0 | -7.9 | -13.2 | x | x
CC(=O)Nc1ccc2nc(NC(=O)COc3ccccc3C)sc2c1 | 6.0 | 23.2* | 2.3 | 2.6 | 6.2 | 3.5
Cc1ccc(/C=N/NC(=O)c2c[nH]c3ccccc23)s1 | -4.8 | 35.0* | x | 2.0 | -2.7 | 9.0
CC(C)CC(OC(=O)c1nsc(Cl)c1Cl)C(=O)NCc1cccs1 (centres undefined) | -0.3 | -0.8 | 0.2 | -4.2 | 7.3 | 3.0
COC(=O)c1ccc(NC(=O)CSc2nc3[nH]ncc3c(=O)[nH]2)cc1 | 2.9 | 14.1* | 5.2 | -7.5 | 0.7 | 0.1
